PMI activator: increases human mannose-6-phosphate isomerase activity | purified human PMI, coupled resazurin fluorescence, 20 min; active compounds read high; 1 = vehicle control, 0 substrate-free wells | activation factor at 20 µM | 190,000 compounds, 0.005% hits;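 active = activation factor of 2 or more at 20 µM, relative to plate controls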
Target sequence (P34949 whole entry, looked up): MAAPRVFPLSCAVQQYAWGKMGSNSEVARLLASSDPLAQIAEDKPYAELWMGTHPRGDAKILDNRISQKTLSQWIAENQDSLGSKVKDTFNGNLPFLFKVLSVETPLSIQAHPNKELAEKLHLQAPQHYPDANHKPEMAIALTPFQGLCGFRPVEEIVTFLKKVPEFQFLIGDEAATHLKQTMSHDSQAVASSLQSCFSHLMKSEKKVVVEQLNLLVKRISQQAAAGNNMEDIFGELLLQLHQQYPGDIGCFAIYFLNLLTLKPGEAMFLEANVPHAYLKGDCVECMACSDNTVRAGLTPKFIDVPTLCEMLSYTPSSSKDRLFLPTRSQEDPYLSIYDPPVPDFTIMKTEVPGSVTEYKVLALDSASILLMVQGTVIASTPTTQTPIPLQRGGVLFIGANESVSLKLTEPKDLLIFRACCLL
HCT116 PTEN-null: PTEN-deleted cell growth suppression. HCT116 PTEN-null viability, CellTiter-Glo, 60 h; active compounds read low. viability, % at 10 µM. 140,000 compounds, 1.2% hits;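 active = viability at or below a set limit, 4 SD under the median of all tested compounds, cut at about 3.7% in these data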;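 also: PTEN knockout HCT116 line with beta catenin targeted HCT116 as companion control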
PMI act satM6P: activators of human phosphomannose isomerase at near-saturating mannose 6-phosphate; coupled PMI enzyme assay, resazurin fluorescence, 20 min; active compounds read high; 1 = untreated enzyme, 0 = substrate-free blank; activation factor at 20 µM; 190,000 compounds, 0.34% hits;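 active = activation factor of 2 or more at 20 µM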
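Material: human phosphomannose isomerase with PGI, G6PDH, diaphorase coupling enzymes / Reagent: Man-6-P substrate 1.0 mM / Dosing: single compound dose of 20 µM, 1% DMSO final / Incubation: enzyme reaction with compound 20 min at room temperature / Signal: resorufin fluorescence (Ex 544/Em 590 nm) from resazurin via diaphorase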
HCT116 bCat-KO: beta-catenin-lacking colon tumor cell growth suppression; HCT116 beta-catenin knockout viability, CellTiter-Glo, 60 h; active compounds read low; viability, % at 10 µM; 140,000 compounds, 1.5% hits;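 active = viability at or under a set limit, the compound median less 4 SD, cut at about 6% in these data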;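 also: 0% = Hyamine 1622 control at 20 µM and 100% = untreated cell control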
L major viab: Leishmania major promastigote growth inhibition. Leishmania major promastigotes, resazurin fluorescence viability. 200,000 compounds, 9% hits. inhibition, % at 10 µM; in the data active = inhibition above about 50%;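 also: promastigotes grown with compound for 44 hours at 28 °C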
The depositor's hits bear a star; . = not tested or not shown. The list is not random: actives were taken first. Their share in the collection is about 9.6%.

SMILES	PMI activator	HCT116 PTEN-null	PMI act satM6P	HCT116 bCat-KO	L major viab
COc1cccc(C2C3=C(N=c4s/c(=C\c5cccc(O)c5)c(=O)n42)c2ccccc2CC3)c1OC (stereo not drawn)	0.8	1.7*	0.8	2.4*	44
Cc1ccc(CONC(=O)/N=C/N(C)C)cc1	1.1	103	1.1	98	-5
O=C(NCCN1CCOCC1)c1ccc2c(c1)N(Cc1c(F)cccc1Cl)C(=O)c1ccccc1S2	0.8	.	0.9	.	100*
C=COCCn1c(=N)n(CCC)c2ccccc21	1	91	1	85	4
Cc1ccc(Nc2nc(N3CCN(C)CC3)nc(N)c2[N+](=O)[O-])cc1C	0.8	71	0.9	70	97*
CN(C)CC/C=C1\c2ccccc2COc2ccccc21	1.1	85	1.2	90	100*
Cc1cc(OCCOCCN(C)C)ccc1Cl	1	96	0.9	97	89*
O=C(CSc1ccc(Br)cc1)Nc1ccccc1Oc1ccccc1	0.8	92	0.8	93	-3
COc1cccc(CNC(=O)CSc2ccc(-c3ccncc3)nn2)c1	1.1	.	0.9	.	89*
COc1ccc(Br)cc1CNC(=O)Cc1c(C(=O)O)[nH]c2ccc(Cl)cc12	1.1	.	1	.	-19
COc1cc(OC)c(C2=Nc3ccc(Br)cc3C(c3ccccc3)N2CC(=O)NN)cc1OC (stereo not drawn)	0.9	.	0.9	.	4
Cc1nc(-c2ccccc2)sc1C(=O)/C=C/c1ccc(Cl)cc1	1	21	1	20	63*
CC(C)NCCCCOc1ccccc1-c1ccccc1	1	76	1	79	98*
CC(C)Oc1cccc(C(=O)NC(=S)Nc2ccccc2)c1	0.8	92	0.9	92	86*
COc1ccc(CC2(CO)CCN(Cc3cccnc3)CC2)cc1	1.1	.	1.1	.	89*
COc1ccc(CC2(CO)CCN(Cc3cccc(OC)c3OC)CC2)cc1	0.9	.	0.9	.	5
c1ccc2c(c1)[nH]c1c(N3CCN(C4CCCCC4)CC3)ncnc12	.	71	.	68	78*
CC(C)N1CCc2c(sc(NC(=O)c3cc(-c4cccs4)nc4ccccc34)c2C(N)=O)C1	1.3	6	1.5	6	92*
Cc1cccc(N2CCN(C(=O)CCCn3c(=S)[nH]c4cc5c(cc4c3=O)OCO5)CC2)c1C	0.9	53	0.9	56	64*
Cc1oc2nc(SCC(=O)NC3CCCCC3)nc(N)c2c1C	.	.	.	.	22
Clc1ccc(-c2c[n+]3c(n2-c2ccccc2)SCC3)cc1	1	.	1	.	97*
Cc1ccc(C)c(CN2C(=O)C3CCCN3c3ccc(S(=O)(=O)N4CCOCC4)cc32)c1 (stereo not drawn)	1	90	1.1	86	-6
O=C(/C=C/c1ccccc1)N1CCN(CCN2C(=O)c3cccc4cccc(c34)C2=O)CC1	0.9	77	1	71	100*
O=C(Nc1ccc2oc(-c3cccnc3)nc2c1)c1ccc([N+](=O)[O-])o1	0.9	.	0.8	.	100*
COc1cc(N/N=C(\C)c2ccc(O)c(C)c2)nc(-c2ccccc2)n1	0.7	.	0.8	.	9
SMILES	PMI activator	HCT116 PTEN-null	PMI act satM6P	HCT116 bCat-KO	L major viab
COc1ccc(-c2n[nH]c(C)c2-c2cnn(-c3ccccc3)c2)c(O)c1C	1	61	0.9	76	67*
CCOC(=O)c1c(NC(=O)CSc2nnc3ccccn23)sc2c1CCC2	1	92	1	91	9
Cc1ccc(N2C(S)=C(C#N)C(=O)NC23CCCCC3)cc1	0.9	74	1	68	-1
COc1ccc(C(c2nnnn2CS(=O)(=O)c2ccc(C)cc2)N2CCN(Cc3ccccc3)CC2)cc1 (stereo not drawn)	.	.	.	.	63*
CC(NC(=O)COC(=O)Cc1ccsc1)c1ccccc1 (stereo not drawn)	1	102	1	92	-9
COC(=O)c1c(NC(=O)/C=C/C(=O)O)sc(C)c1-c1ccc(C(C)C)cc1	1.1	.	1	.	37
Cc1ccccc1CS(=O)(=O)c1nnc([C@H](Cc2ccccc2)NC(=O)OC(C)(C)C)o1	1	2.8*	1	3.5*	-5
CN(C)S(=O)(=O)N1CCC(CO)(Cc2cccc(C(F)(F)F)c2)CC1	1	.	1.1	.	10
